According to ChEMBL document CHEMBL1142174, “Pyrazinoic acid and its n-propyl ester inhibit fatty acid synthase type I in replicating tubercle bacilli” (2007):
Converted amounts (≈) assume the structure as drawn.

Columns and labels:
[1] = tested on: Mycobacterium tuberculosis; assay: Inhibition of fatty acid synthase 1 in Mycobacterium tuberculosis assessed as incorporation of [1-14C]acetate in C16 biosynthesis at 250 ug/ml
How it was run: (§1)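 M. tuberculosis was grown from frozen stock in 7H12 to OD600 0.3–0.4, diluted 10-fold and grown 48–72 h more. 10-ml aliquots (OD600 0.2–0.25) were pelleted and resuspended in fresh drug-containing medium for 12 h. Cells were labelled with [1-14C]acetate (1 μCi/ml) for 6 h. Soluble lipids were extracted and saponified, and 14C-labelled C16 was quantified.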

[2] = tested on: Mycobacterium tuberculosis; assay: Inhibition of fatty acid synthase 1 in Mycobacterium tuberculosis assessed as incorporation of [1-14C]acetate in C16 biosynthesis at 1200 ug/ml at pH 6.0; how it was run: as §1
[3] = tested on: Mycobacterium tuberculosis; assay: Antimicrobial activity against Mycobacterium tuberculosis at pH 6 by broth microdilution test; type: functional
[4] = tested on: Mycobacterium tuberculosis; assay: Antimicrobial activity against Mycobacterium tuberculosis at pH 6.8 by broth microdilution test; type: functional
How it was run: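 Broth macrodilution MIC with an inoculum of 10^5 CFU/ml. Medium was Middlebrook 7H9 with 10% OADC, 0.2% glycerol and 0.05% Tween 80. Medium pH was set to 6 or 6.8 with 4.25% phosphoric acid or 5% dibasic potassium phosphate.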

[5] = tested on: Mycobacterium tuberculosis; assay: Inhibition of fatty acid synthase 1 in Mycobacterium tuberculosis assessed as incorporation of [1-14C]acetate in C16 biosynthesis at 250 ug/ml at pH 5.5; how it was run: as §1
[6] = tested on: Mycobacterium tuberculosis; assay: Inhibition of fatty acid synthase 1 in Mycobacterium tuberculosis assessed as incorporation of [1-14C]acetate in C16 biosynthesis at 1250 ug/ml at pH 6.0; how it was run: as §1
[7] = tested on: Mycobacterium tuberculosis; assay: Inhibition of fatty acid synthase 1 in Mycobacterium tuberculosis assessed as incorporation of [1-14C]acetate in C16 biosynthesis at 800 ug/ml; how it was run: as §1

`NC(=O)c1cnc(Cl)cn1` gave an inhibition [1] of 94%.

For `NC(=O)c1cnccn1`, the inhibition [2] was 88%.

`O=C(O)c1cnccn1` [PYRAZINOIC ACID] showed an MIC [3] of 100 µg/mL (≈ 806 µM), an MIC [4] of 300 µg/mL (≈ 2420 µM) and an inhibition [5] of 60%. It also gave an inhibition [6] of 60%.

In the case of `CCCOC(=O)c1cnccn1`, the MIC [3] is reported as 60 µg/mL (≈ 361 µM), the MIC [4] is reported as 80 µg/mL (≈ 481 µM) and the inhibition [7] is reported as 96%.
